# Measured values from different studies.
# Protocols differ between the studies behind these lines.
# TEK: Angiopoietin-1 receptor (TEK, Homo sapiens, UniProt Q02763)
# CDK2 with cyclin A2: Cyclin-dependent kinase 2, with cyclin A2 (CDK2, Homo sapiens, UniProt P24941)
# ST14: Suppressor of tumorigenicity 14 protein (ST14, Homo sapiens, UniProt Q9Y5Y6)
target,assay,conditions,measurement,result,Structure (SMILES)
TEK,"binding, competition with immobilised ligand",1 µM,remaining binding,100%,C=CC(=O)N1CCC(COCC(=O)N2CCN(c3nc(-c4cnc(N)nc4C(F)F)nc(N4CCOC[C@@H]4C)n3)CC2)CC1
CDK2 with cyclin A2,"enzyme activity, inhibitor",10 nM,inhibition,15%,CC(=O)Nc1c(N)nc(SCC(=O)N/N=C/c2ccc([N+](=O)[O-])cc2)[nH]c1=O
"Mitogen-activated protein kinase 10 (MAPK10, Homo sapiens, UniProt P53779)","binding, competition with immobilised ligand",10 µM,remaining binding,100%,Cc1cc([C@@H](C)Nc2ccccc2C(=O)O)c2nc(N3CCC(F)(F)CC3)c(C#N)c(=O)n2c1
TEK,"enzyme activity, inhibitor, radiometric",1 µM,remaining activity,98%,CNc1ncc2c(/C=C/C(=O)N3CCC(OC)CC3)nn(Cc3cccc(C(F)(F)F)c3)c2n1
ST14,"enzyme activity, inhibitor",0.1 µM,remaining activity,4%,CC[C@@H](C)[C@H](NC(=O)[C@H](Cc1cscn1)NC(=O)CCc1ccccc1)C(=O)N[C@@H](CCCNC(=N)N)C(=O)c1nc2ccccc2s1
CDK2 with cyclin A2,"enzyme activity, inhibitor",0.5 µM,inhibition,74%,CNC(=O)c1cc(Oc2ccc(NC(=O)Nc3ccc(Cl)c(C(F)(F)F)c3)cc2)ccn1
ST14,"enzyme activity, inhibitor",0.1 µM,remaining activity,30%,N=C(N)NCCC[C@H](NC(=O)[C@H](Cc1ccc(-c2ccccc2)cc1)NC(=O)[C@H](Cc1cscn1)NC(=O)CCc1ccccc1)C(=O)c1nc2ccccc2s1
"Angiopoietin-1 receptor (TEK, Homo sapiens, UniProt Q02763, Y897S)","enzyme activity, inhibitor",1 µM,remaining activity,102%,COc1cc(-c2cncc3c2CN(C)Cc2cc(N4CCNCC4)ccc2-3)cc(OC)c1OC
CDK2 with cyclin A2,"enzyme activity, inhibitor",200 pM,inhibition,3.98%,CC(=O)Nc1c(N)nc(SCC(=O)NN)[nH]c1=O
ST14,"enzyme activity, inhibitor",0.1 µM,remaining activity,89%,CC(C)(C)[C@H](NC(=O)[C@H](Cc1cscn1)NC(=O)CCc1ccccc1)C(=O)N[C@@H](CCCNC(=N)N)C(=O)c1nc2ccccc2s1
